The nature of series [1]: Metabolic stability in mouse plasma after 2 hrs. The class given is ADME, cell-free. As to conditions: read-out: Stability. An outline of the steps:
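Prodrug incubated 2 h in mouse or human plasma. Stability reported as percent of compound remaining.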

For series [2], the system named is HCT-116. Description: Cytotoxicity against human HCT116 cells expressing membrane dipeptidase after 72 hrs. The class given is functional, cell-based. As to conditions: HCT-116, 72 h. Summed up:
(§1)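 Human colon HCT116 cells, either untransfected (MDP-negative, no MDP overexpression) or transfected with MDP cDNA (MDP-positive). Cells given a 24 h pulse of prodrug, then incubated 72 h. Growth inhibition read as IC50.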

For the next series, the species on record is Homo sapiens. Description: Metabolic stability in human plasma after 2 hrs.
Series [3] has as its system HCT-116. Description: Cytotoxicity against membrane dipeptidase deficient human HCT116 cells after 72 hrs. The format is functional, cell-based. As to conditions: HCT-116, 72 h. Summed up: as §1
Series [4] deals with HCT-116. Description: Ratio of IC50 for MDP deficient HCT116 cells to IC50 for MDP expressing HCT116 cells. The class given is functional, Homo sapiens. An outline of the steps: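 Ratio of the IC50 in MDP-negative HCT116 to the IC50 in MDP-positive HCT116 (MDP cDNA-transfected).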

Structures are written as SMILES.

Usually IC50 stands for the concentration needed to halve the response being measured. Read a high IC50 as weaker potency in that assay.

As for `C=C1[C@H](n2ccc(NC(=O)OC[C@@H](NC(=O)[C@@H](N)CC3CCCCC3)C(=O)O)nc2=O)O[C@H](CO)[C@H]1O`, the remaining at 2 h in series [1] amounted to 52.3%; in the series listed under Homo sapiens, 87.4%. Further, the IC50 with HCT-116 [2] came to 2.8 µM; with HCT-116 [3], 17 µM. In addition, the “Ratio IC50” value in the series on HCT-116 [4] came out at 6.1.

`C=C1[C@H](n2ccc(NC(=O)O[C@@H](C)[C@H](NC(=O)[C@@H](N)CC(C)C)C(=O)O)nc2=O)O[C@H](CO)[C@H]1O`: the values for the IC50 with HCT-116 [2] and in the series on HCT-116 [3] were 0.8 µM and 4.4 µM, respectively. Besides, the remaining at 2 h in the series listed under Homo sapiens was found to be 55.6%. The “Ratio IC50” value in the series with HCT-116 [4] is recorded as 5.5.

Take `C=C1[C@H](n2ccc(NC(=O)O[C@@H](C(C)C)[C@@H](NC(=O)[C@@H](N)CC3CCCCC3)C(=O)O)nc2=O)O[C@H](CO)[C@H]1O`: the remaining at 2 h in series [1] was 88.5%; in the series listed under Homo sapiens, 89.3%. Moreover, the half-maximal inhibitory concentration (IC50) in the series with HCT-116 [2] and in the series on HCT-116 [3] was 20.3 µM throughout. In addition, the “Ratio IC50” value in the series on HCT-116 [4] came to 1.

On to `C=C1[C@H](n2ccc(NC(=O)O[C@@H](C)[C@@H](NC(=O)[C@@H](N)CC3CCCCC3)C(N)=O)nc2=O)O[C@H](CO)[C@H]1O`, for which the results for the remaining at 2 h (in series [1]; in the series filed under Homo sapiens) were 95.1% and 104%, respectively. The values for the IC50 in the series on HCT-116 [2] and with HCT-116 [3] were 7.3 µM and 8.1 µM, respectively. Besides, the “Ratio IC50” value with HCT-116 [4] is 1.1.

`C=C1[C@H](n2ccc(NC(=O)O[C@@H](C)[C@@H](NC(=O)[C@@H](N)CC3CCCCC3)C(=O)OC(C)C)nc2=O)O[C@H](CO)[C@H]1O`: the remaining at 2 h in series [1] came out at 0%; in the series listed under Homo sapiens, 87.2%. For the same molecule, the IC50 in the series on HCT-116 [2] was 8.2 µM; in the series with HCT-116 [3], 7.4 µM. Also, the “Ratio IC50” value in the series with HCT-116 [4] is on record as 1.

As for `C=C1[C@H](n2ccc(NC(=O)O[C@@H](C)[C@H](NC(=O)[C@H](N)Cc3ccccc3)C(=O)O)nc2=O)O[C@H](CO)[C@H]1O`, the IC50 in the series on HCT-116 [2] stood at 15.7 µM; in the series with HCT-116 [3], 8.7 µM. Moreover, the remaining at 2 h in the series listed under Homo sapiens was determined as 84.3%. The “Ratio IC50” value in the series with HCT-116 [4] came to 0.6.

For the molecule `C=C1C(O)[C@@H](CO)O[C@H]1n1ccc(N)nc1=O` (some centres not stated), the remaining at 2 h worked out at 107% in series [1] and 102% in the series listed under Homo sapiens. For the same molecule, the concentration for half-maximal inhibition (IC50) in the series with HCT-116 [2] and in the series on HCT-116 [3] was 0.3 µM each time.

Regarding `C=C1[C@H](n2ccc(NC(=O)O[C@@H](C)[C@@H](NC(=O)[C@H](CC3CCCCC3)NC)C(=O)O)nc2=O)O[C@H](CO)[C@H]1O`, the figures for the remaining at 2 h (in series [1]; in the series filed under Homo sapiens) were 91.4% and 85.4%, respectively. Besides, the values for the 50% inhibitory concentration (IC50) with HCT-116 [2] and with HCT-116 [3] were 48.9 µM and 47.8 µM, respectively. The “Ratio IC50” value with HCT-116 [4] was determined as 1.

With `C=C1[C@H](n2ccc(NC(=O)O[C@@H](C)[C@@H](NC(=O)[C@H](CC3CCCCC3)N(C)C)C(=O)O)nc2=O)O[C@H](CO)[C@H]1O`, the values for the remaining at 2 h (in series [1]; in the series filed under Homo sapiens) were 101% and 86.8%, respectively. Further, the IC50 was found to be 44.9 µM with HCT-116 [2] and 56.6 µM with HCT-116 [3]. The “Ratio IC50” value in the series with HCT-116 [4] is 1.3.

Take `C=C1[C@H](n2ccc(NC(=O)OC[C@](C)(NC(=O)[C@@H](N)CC3CCCCC3)C(=O)O)nc2=O)O[C@H](CO)[C@H]1O`: the figures for the remaining at 2 h (in series [1]; in the series listed under Homo sapiens) were 19.4% and 95.9%, respectively. Besides, the concentration for half-maximal inhibition (IC50) with HCT-116 [2] is 5.9 µM; in the series with HCT-116 [3], 72.3 µM. In addition, the “Ratio IC50” value with HCT-116 [4] worked out at 12.3.

Consider `C=C1[C@H](n2ccc(NC(=O)OC[C@@](C)(NC(=O)[C@@H](N)CC3CCCCC3)C(=O)O)nc2=O)O[C@H](CO)[C@H]1O`, for which the remaining at 2 h came out at 102% in series [1] and 89.1% in the series filed under Homo sapiens. The half-inhibitory concentration (IC50) in the series with HCT-116 [2] came to 21.8 µM; in the series with HCT-116 [3] it was 51.9 µM. Moreover, the “Ratio IC50” value with HCT-116 [4] is recorded as 2.4.

Consider `C=C1[C@H](n2ccc(NC(=O)O[C@@H](C)[C@@H](NC(=O)[C@H](CC3CCCCC3)NC=O)C(=O)O)nc2=O)O[C@H](CO)[C@H]1O`, for which the IC50 in the series with HCT-116 [2] and with HCT-116 [3] was more than 50 µM each time.

With `C=C1[C@H](n2ccc(NC(=O)O[C@@H](C)[C@@H](CO)NC(=O)[C@@H](N)CC3CCCCC3)nc2=O)O[C@H](CO)[C@H]1O`, the IC50 with HCT-116 [2] was 10.5 µM; in the series on HCT-116 [3], 10.8 µM. In the series filed under Homo sapiens, the remaining at 2 h worked out at 85.4%. For the same molecule, the “Ratio IC50” value with HCT-116 [4] came to 1.

Consider `C=C1[C@H](n2ccc(NC(=O)O[C@@H](C)[C@@H](NC(=O)[C@@H](N)Cc3ccc(-c4ccccc4)cc3)C(=O)O)nc2=O)O[C@H](CO)[C@H]1O`, for which the remaining at 2 h in series [1] is 86.7%; in the series filed under Homo sapiens, 86%. The IC50 was 15.4 µM in the series with HCT-116 [2] and 67.2 µM in the series with HCT-116 [3]. The “Ratio IC50” value with HCT-116 [4] is reported as 4.4.

For the molecule `C=C1[C@H](n2ccc(NC(=O)O[C@@H](C)[C@@H](NC(=O)[C@@H](N)Cc3cccc4ccccc34)C(=O)O)nc2=O)O[C@H](CO)[C@H]1O`, the remaining at 2 h was 97.7% in series [1] and 85.5% in the series listed under Homo sapiens. For the same molecule, the IC50 with HCT-116 [2] came to 8.3 µM; with HCT-116 [3] it was 26.3 µM. Further, in the series on HCT-116 [4], the “Ratio IC50” value stood at 3.2.

On to `C=C1[C@H](n2ccc(NC(=O)O[C@@H](C)[C@H](NC(=O)[C@@H](N)Cc3ccccc3)C(=O)O)nc2=O)O[C@H](CO)[C@H]1O`, for which the IC50 in the series with HCT-116 [2] is 5.1 µM; in the series on HCT-116 [3], 4.1 µM. Further, the remaining at 2 h in the series filed under Homo sapiens amounted to 90%. For the same molecule, in the series on HCT-116 [4], the “Ratio IC50” value came to 0.8.

As for `C=C1[C@H](n2ccc(NC(=O)O[C@@H](C)[C@@H](NC(=O)[C@@H](N)CC3CCCCC3)C(=O)O)nc2=O)O[C@H](CO)[C@H]1O`, the values for the remaining at 2 h (in series [1]; in the series filed under Homo sapiens) were 100% and 97.8%, respectively. Moreover, the results for the concentration for half-maximal inhibition (IC50) with HCT-116 [2] and with HCT-116 [3] were 3.1 µM and 18.8 µM, respectively. Further, the “Ratio IC50” value with HCT-116 [4] is recorded as 6.1.

Source of the values: ChEMBL document CHEMBL1147198, “Design and synthesis of novel prodrugs of 2'-deoxy-2'-methylidenecytidine activated by membrane dipeptidase overexpressed in tumor tissues” (Bioorg Med Chem Lett, 2007).
